Measured values reported in article PMC5458759 (Genes & Development, 2017).

T1: ERL2^LRR, extracellular LRR domain of ERL2 (Arabidopsis thaliana, UniProt Q6XAT2 28-580)
T1 sequence: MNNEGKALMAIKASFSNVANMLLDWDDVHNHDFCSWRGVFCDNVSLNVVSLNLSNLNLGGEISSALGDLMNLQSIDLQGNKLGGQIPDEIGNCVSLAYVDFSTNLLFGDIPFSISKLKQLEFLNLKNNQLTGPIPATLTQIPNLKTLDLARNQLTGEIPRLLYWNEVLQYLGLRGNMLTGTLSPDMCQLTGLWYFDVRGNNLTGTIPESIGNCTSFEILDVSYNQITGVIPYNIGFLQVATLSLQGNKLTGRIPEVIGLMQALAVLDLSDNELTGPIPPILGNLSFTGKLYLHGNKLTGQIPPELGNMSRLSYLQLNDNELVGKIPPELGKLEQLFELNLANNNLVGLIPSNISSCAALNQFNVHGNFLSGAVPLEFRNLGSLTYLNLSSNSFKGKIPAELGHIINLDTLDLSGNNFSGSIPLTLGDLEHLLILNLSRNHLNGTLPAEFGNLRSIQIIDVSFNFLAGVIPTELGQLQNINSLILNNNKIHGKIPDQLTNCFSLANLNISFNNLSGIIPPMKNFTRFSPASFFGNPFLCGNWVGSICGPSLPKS

T2: ER^LRR, extracellular LRR domain of ERECTA (ER) (Arabidopsis thaliana, UniProt Q42371 24-580)
T2 sequence: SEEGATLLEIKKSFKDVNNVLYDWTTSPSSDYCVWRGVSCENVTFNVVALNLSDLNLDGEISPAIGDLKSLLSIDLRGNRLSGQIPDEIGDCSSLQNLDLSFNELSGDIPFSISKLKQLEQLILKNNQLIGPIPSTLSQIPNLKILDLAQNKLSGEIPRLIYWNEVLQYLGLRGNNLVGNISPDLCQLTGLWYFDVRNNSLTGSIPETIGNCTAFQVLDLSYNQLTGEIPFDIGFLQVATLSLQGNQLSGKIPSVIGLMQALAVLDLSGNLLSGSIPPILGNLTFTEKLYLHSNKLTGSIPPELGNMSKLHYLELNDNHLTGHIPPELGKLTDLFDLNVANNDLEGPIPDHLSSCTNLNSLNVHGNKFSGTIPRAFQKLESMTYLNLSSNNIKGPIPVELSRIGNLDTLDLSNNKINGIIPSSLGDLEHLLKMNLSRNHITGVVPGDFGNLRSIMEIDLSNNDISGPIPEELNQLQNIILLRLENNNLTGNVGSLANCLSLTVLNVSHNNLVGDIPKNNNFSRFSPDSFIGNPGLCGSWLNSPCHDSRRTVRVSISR

T3: ERL1^LRR–TMM^LRR complex (Arabidopsis thaliana, UniProt C0LGW6;Q9SSD1)
T3 sequence 1: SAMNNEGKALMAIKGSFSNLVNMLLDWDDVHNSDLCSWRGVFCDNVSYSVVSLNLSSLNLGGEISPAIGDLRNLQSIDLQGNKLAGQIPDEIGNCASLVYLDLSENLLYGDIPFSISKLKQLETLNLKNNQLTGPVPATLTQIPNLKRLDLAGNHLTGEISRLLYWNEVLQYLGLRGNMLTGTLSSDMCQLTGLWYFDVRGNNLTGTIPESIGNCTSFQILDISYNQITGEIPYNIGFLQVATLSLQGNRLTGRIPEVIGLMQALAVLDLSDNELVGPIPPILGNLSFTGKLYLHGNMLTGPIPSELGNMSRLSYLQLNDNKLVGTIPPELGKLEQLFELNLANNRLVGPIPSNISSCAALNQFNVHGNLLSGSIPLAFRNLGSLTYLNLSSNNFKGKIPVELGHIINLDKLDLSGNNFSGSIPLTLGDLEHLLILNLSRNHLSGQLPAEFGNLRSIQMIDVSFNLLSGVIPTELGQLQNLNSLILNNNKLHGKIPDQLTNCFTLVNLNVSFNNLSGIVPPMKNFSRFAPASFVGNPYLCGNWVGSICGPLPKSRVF
T3 sequence 2: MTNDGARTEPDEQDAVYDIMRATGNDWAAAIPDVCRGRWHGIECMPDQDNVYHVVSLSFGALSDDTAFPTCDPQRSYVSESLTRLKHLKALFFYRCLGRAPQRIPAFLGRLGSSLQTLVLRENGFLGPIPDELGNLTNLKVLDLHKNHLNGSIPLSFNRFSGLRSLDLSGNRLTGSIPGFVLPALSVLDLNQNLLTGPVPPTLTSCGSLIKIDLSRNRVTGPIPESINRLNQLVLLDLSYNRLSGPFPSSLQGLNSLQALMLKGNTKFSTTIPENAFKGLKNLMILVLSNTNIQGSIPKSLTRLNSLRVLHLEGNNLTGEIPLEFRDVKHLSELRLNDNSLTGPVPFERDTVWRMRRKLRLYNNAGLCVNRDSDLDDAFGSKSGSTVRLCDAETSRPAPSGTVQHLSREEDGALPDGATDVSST

T4: ER^LRR–TMM^LRR complex (Arabidopsis thaliana, UniProt Q42371;Q9SSD1)
T4 sequence 1: T2 sequence
T4 sequence 2: T3 sequence 2

T5: ERL1^LRR, extracellular LRR domain of ER-LIKE1 (ERL1) (Arabidopsis thaliana, UniProt C0LGW6 24-580)
T5 sequence: T3 sequence 1

B1: EPFL4 (CHALLAH-LIKE2, CLL2) peptide, residues 59–109 (peptide)
chain: PGSSPPTCRSKCGKCQPCKPVHVPIQPGLSMPLEYYPEAWRCKCGNKLFMP
B2: … PATTERNING FACTOR 1 (EPF1) peptide, residues 53–104 (peptide)
chain: AGSRLPDCSHACGSCSPCRLVMVSFVCASVEEAETCPMAYKCMCNNKSYPVP
B3: TMM^LRR, extracellular LRR domain of TOO MANY MOUTHS (TMM) (domain or fragment)
chain: T3 sequence 2
B4: … PATTERNING FACTOR 2 (EPF2) peptide, residues 69–120 (peptide)
chain: TGSSLPDCSYACGACSPCKRVMISFECSVAESCSVIYRCTCRGRYYHVPSRA
B5: EPF2-6xHis (C-terminally His-tagged EPF2) (peptide)
chain: B4 chain

Key:
[1] = target: ERL1^LRR–TMM^LRR complex (Arabidopsis thaliana) (UniProt C0LGW6); experiment: ITC
ER^LRR [2] = experiment: Pull-down assay with 6xHis-tagged ER^LRR; format: binding, Arabidopsis; conditions: Ni resin, SDS-PAGE, Coomassie blue; without TMM^LRR
Procedure, shortened: (§1)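 Purified C-terminal 6xHis-tagged receptor LRR, from High Five cells, was mixed with excess EPF-family peptide and Ni resin for 30 min on ice. The resin was washed four times in 25 mM Tris pH 8.0, 250 mM NaCl, 15 mM imidazole, then heated 5 min at 100°C in SDS loading buffer. Bound protein was detected by SDS-PAGE with Coomassie staining.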

ERL1^LRR [3] = experiment: Gel filtration assay with ERL1^LRR; format: binding, Arabidopsis; conditions: 10 mM Bis-Tris pH 6.0, 100 mM NaCl; incubated 30 min at 4°C
Procedure, shortened: (§2)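 LRR ectodomains were expressed in High Five insect cells by baculovirus at 22°C; for complexes, the ERf and TMM viruses were added together. Protein was purified from the supernatant by Ni-NTA and then size exclusion. Receptor and EPF-family peptide were mixed, held 30 min at 4°C, then run on Superdex 200 in 10 mM Bis-Tris pH 6.0, 100 mM NaCl. Fractions were analysed by SDS-PAGE with Coomassie staining.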

ERL1^LRR–TMM^LRR complex [4] = experiment: Gel filtration assay with ERL1^LRR–TMM^LRR complex; format: binding, Arabidopsis; conditions: 10 mM Bis-Tris pH 6.0, 100 mM NaCl; incubated 30 min at 4°C
Procedure, shortened: as §2

ER^LRR–TMM^LRR complex [5] = experiment: Gel filtration assay with ER^LRR–TMM^LRR complex; format: binding, Arabidopsis; conditions: 10 mM Bis-Tris pH 6.0, 100 mM NaCl; incubated 30 min at 4°C
Procedure, shortened: as §2

ER^LRR [6] = experiment: Gel filtration assay with ER^LRR; format: binding, Arabidopsis; conditions: 10 mM Bis-Tris pH 6.0, 100 mM NaCl; incubated 30 min at 4°C
Procedure, shortened: as §2

ERL1^LRR [7] = experiment: Pull-down assay with 6xHis-tagged ERL1^LRR; format: binding, Arabidopsis; conditions: Ni resin, SDS-PAGE, Coomassie blue; without TMM^LRR
Procedure, shortened: as §1

ERL2^LRR = experiment: Pull-down assay with 6xHis-tagged ERL2^LRR; format: binding, Arabidopsis; conditions: Ni resin, SDS-PAGE, Coomassie blue; without TMM^LRR
Procedure, shortened: as §1

[8] = target: T1, ERL2^LRR, extracellular LRR domain of …; experiment: pull-down
[9] = target: T2, ER^LRR, extracellular LRR domain of …; experiment: pull-down
ERL1^LRR–TMM^LRR complex [10] = target: T3, ERL1^LRR–TMM^LRR complex; experiment: ITC
ER^LRR–TMM^LRR complex [11] = target: T4, ER^LRR–TMM^LRR complex; experiment: SEC
[12] = target: B3; experiment: crystal structure
[13] = target: T2, ER^LRR, extracellular LRR domain of …; experiment: SEC
[14] = target: T5, ERL1^LRR, extracellular LRR domain of …; experiment: SEC
ER^LRR–TMM^LRR complex [15] = target: T4, ER^LRR–TMM^LRR complex; experiment: pull-down

“EPFL4–EPF1, swapped EPFL4 mutant with the apical loop region of EPF1 (peptide)” gave a Kd [1] of 420 nM.

With “EPF2: cysteine-rich EPF family peptide, residues 69–120, expressed in insect cells (TGSSLPDCSYACGACSPCKRVMISFECSVAESCSVIYRCTCRGRYYHVPSRA)” the “interaction with ER^LRR in pull-down” value (ER^LRR [2]) was “none of the three ERf proteins displayed interaction”, the “interaction with ERL1^LRR alone in gel filtration” value (ERL1^LRR [3]) was “no binding” and the “interaction with ERL1^LRR–TMM^LRR in gel filtration (comigration)” value (ERL1^LRR–TMM^LRR complex [4]) was “strong interaction”. For the same molecule, the “interaction with ER^LRR–TMM^LRR in gel filtration (comigration)” value (ER^LRR–TMM^LRR complex [5]) was “strong interaction”, the “interaction with ER^LRR alone in gel filtration” value (ER^LRR [6]) was “no binding” and the “interaction with ERL1^LRR in pull-down” value (ERL1^LRR [7]) was “none of the three ERf proteins displayed interaction”. For the same molecule, the “interaction with ERL2^LRR in pull-down” value (ERL2^LRR) was “none of the three ERf proteins displayed interaction”.

In the case of “EPFL6: EPF family growth regulatory peptide, residues 106–156 (LGSSPPRCSSKCGRCTPCKPVHVPVPPGTPVTAEYYPEAWRCKCGNKLYMP)”, the “interaction with ER^LRR in pull-down” value (ER^LRR [2]) is reported as “sufficient for interaction”, the “interaction with ERL1^LRR in pull-down” value (ERL1^LRR [7]) is reported as “sufficient for interaction” and the “interaction with ERL2^LRR in pull-down” value (ERL2^LRR) is reported as “sufficient for interaction”.

“EPF1: cysteine-rich EPF family peptide, residues 53–104, expressed in High Five insect cells (AGSRLPDCSHACGSCSPCRLVMVSFVCASVEEAETCPMAYKCMCNNKSYPVP)” was tested, and the “interaction with ERL1^LRR alone in gel filtration” value (ERL1^LRR [3]) was “no binding”, the “interaction with ERL1^LRR–TMM^LRR in gel filtration (comigration)” value (ERL1^LRR–TMM^LRR complex [4]) was “strong interaction” and the “interaction with ER^LRR–TMM^LRR in gel filtration (comigration)” value (ER^LRR–TMM^LRR complex [5]) was “strong interaction”. The “interaction with ER^LRR alone in gel filtration” value (ER^LRR [6]) was “no binding”.

For B1, the binding result [8] was “binds”, the binding result [9] was “binds” and the Kd (ERL1^LRR–TMM^LRR complex [10]) was 1300 nM.

B2: binds (ER^LRR–TMM^LRR complex [11]); binds [12].

With B3 the “stoichiometry N” value [13] was about 1 and the “stoichiometry N” value [14] was about 1.

B4: binds (ER^LRR–TMM^LRR complex [11]); binds [12].

B5: binds (ER^LRR–TMM^LRR complex [15]).
